Measured values taken from ChEMBL document CHEMBL1123505, “Synthesis, structure, and antitumor activity of N-salicyloyl-N'-(2-furylthiocarbonyl)hydrazine and its copper(II) complex” (1986).

Key:
Assay type in all cases: functional
Mus musculus [1] = assay: Antitumor activity against fibrosarcoma infected mice at the dosage of 10 mg/kg (ip) and expressed as no. of mice injected; T/C= 6/6
Mus musculus [2] = assay: Antitumor activity against fibrosarcoma infected mice at the dosage of 10 mg/kg (sc) and expressed as no. of mice injected; T/C= 8/7
Mus musculus [3] = assay: Antitumor activity against fibrosarcoma infected mice at the dosage of 25 mg/kg (ip) and expressed as no. of mice injected; T/C= 10/10
Mus musculus [4] = assay: Antitumor activity against fibrosarcoma infected mice at the dosage of 25 mg/kg (sc) and expressed as no. of mice injected; T/C= 8/9
Mus musculus [5] = assay: Antitumor activity against fibrosarcoma infected mice at the dosage of 50 mg/kg (ip) and expressed as no. of mice injected; T/C= 8/8
Mus musculus [6] = assay: Antitumor activity against fibrosarcoma infected mice at the dosage of 5 mg/kg (ip) and expressed as no. of mice injected; T/C= 8/6
Mus musculus [7] = assay: Antitumor activity against fibrosarcoma infected mice at the dosage of 5 mg/kg (sc) and expressed as no. of mice injected; T/C= 7/7
Mus musculus [8] = assay: Antitumor activity expressed as the no. of mice surviving >6 months was tested against fibrosarcoma at the dosage of 50 mg/kg (ip)
Procedure, shortened: (§1)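 Fibrosarcoma was established by sc inoculation of 4 × 10⁶ cells in mice. On day 3 they received a single ip or sc injection of compound freshly suspended in 0.89% saline, with 5–10 mice per group. The count is of mice surviving 6 months or more after treatment, scored as tumor-free, with the percentage of the group also given.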

Mus musculus [9] = assay: Antitumor activity expressed as the no. of mice surviving >6 months was tested against fibrosarcoma at the dosage of 5 mg/kg (ip); procedure, shortened: as §1
Mus musculus [10] = assay: Antitumor activity expressed as %T/C was tested against fibrosarcoma at the dosage of 10 mg/Kg (sc)
Procedure, shortened: (§2)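 Fibrosarcoma: 4 × 10⁶ cells were given sc to C₃H/He mice, 25–30 g. A single ip or sc dose in 0.89% saline followed on day three, with saline-injected controls. Mean life span of nonsurvivors excludes mice surviving 6 months or more, which were counted as tumour-free. T/C% is treated mean survival, excluding tumour-free survivors, divided by untreated mean life span ×100.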

Mus musculus [11] = assay: Antitumor activity expressed as %T/C was tested against fibrosarcoma at the dosage of 25 mg/Kg (ip); procedure, shortened: as §2
Mus musculus [12] = assay: Antitumor activity expressed as %T/C was tested against fibrosarcoma at the dosage of 25 mg/Kg (sc); procedure, shortened: as §2
Mus musculus [13] = assay: Antitumor activity expressed as %T/C was tested against fibrosarcoma at the dosage of 5 mg/Kg (ip); procedure, shortened: as §2
Mus musculus [14] = assay: Antitumor activity expressed as %T/C was tested against fibrosarcoma at the dosage of 5 mg/Kg (sc); procedure, shortened: as §2
Mus musculus [15] = assay: Antitumor activity expressed as %T/C was tested against fibrosarcoma at the dosage of 50 mg/Kg (ip); procedure, shortened: as §2
Mus musculus [16] = assay: Antitumor activity expressed as mean life span of nonsurvivors in days (T/C) was tested against Dalton's lymphoma at the dosage of 10 mg/kg (ip); 33/21
Mus musculus [17] = assay: Antitumor activity expressed as mean life span of nonsurvivors in days (T/C) was tested against Dalton's lymphoma at the dosage of 25 mg/kg (ip); 41/21
Mus musculus [18] = assay: Antitumor activity expressed as mean life span of nonsurvivors in days (T/C) was tested against Dalton's lymphoma at the dosage of 2 mg/kg (ip); 27/21
Mus musculus [19] = assay: Antitumor activity expressed as mean life span of nonsurvivors in days (T/C) was tested against fibrosarcoma at the dosage of 10 mg/kg (ip); 38/26
Procedure, shortened: (§3)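 On day 3 after transplantation they received a single ip or sc dose of compound freshly suspended in 0.89% saline. Saline-injected controls were used, with 5–10 mice per group. Mean life span of treated nonsurvivors is shown against untreated controls, excluding mice surviving ≥6 months.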

Mus musculus [20] = assay: Antitumor activity expressed as mean life span of nonsurvivors in days (T/C) was tested against fibrosarcoma at the dosage of 10 mg/kg (sc); 37/27; procedure, shortened: as §3
Mus musculus [21] = assay: Antitumor activity expressed as mean life span of nonsurvivors in days (T/C) was tested against fibrosarcoma at the dosage of 25 mg/kg (ip); 40/28; procedure, shortened: as §3
Mus musculus [22] = assay: Antitumor activity expressed as mean life span of nonsurvivors in days (T/C) was tested against fibrosarcoma at the dosage of 25 mg/kg (sc); 41/26; procedure, shortened: as §3
Mus musculus [23] = assay: Antitumor activity expressed as mean life span of nonsurvivors in days (T/C) was tested against fibrosarcoma at the dosage of 50 mg/kg (ip); 45/27; procedure, shortened: as §3
Mus musculus [24] = assay: Antitumor activity expressed as %T/C was tested against Dalton's lymphoma at the dosage of 10 mg/Kg (ip)
Procedure, shortened: (§4)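 Dalton's lymphoma: 2 × 10⁷ ascites cells were given ip to DbA mice, 18–20 g. A single ip dose in 0.89% saline followed on day two, with saline-injected controls. Mean life span was calculated excluding mice that survived 6 months or more. T/C% is the mean survival of treated mice, excluding tumour-free survivors, divided by the mean life span of untreated mice ×100.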

Mus musculus [25] = assay: Antitumor activity expressed as %T/C was tested against Dalton's lymphoma at the dosage of 2 mg/Kg (ip); procedure, shortened: as §4
Mus musculus [26] = assay: Antitumor activity expressed as %T/C was tested against Dalton's lymphoma at the dosage of 25 mg/Kg (ip); procedure, shortened: as §4
Mus musculus [27] = assay: Antitumor activity expressed as %T/C was tested against fibrosarcoma at the dosage of 10 mg/Kg (ip); procedure, shortened: as §2
Mus musculus [28] = assay: Antitumor activity expressed as the no. of mice surviving >6 months was tested against fibrosarcoma at the dosage of 10 mg/kg (ip); procedure, shortened: as §1
Mus musculus [29] = assay: Antitumor activity expressed as the no. of mice surviving >6 months was tested against fibrosarcoma at the dosage of 25 mg/kg (ip); procedure, shortened: as §1
Mus musculus [30] = assay: Antitumor activity expressed as the no. of mice surviving >6 months was tested against fibrosarcoma at the dosage of 25 mg/kg (sc); procedure, shortened: as §1
Mus musculus [31] = assay: Antitumor activity expressed as mean life span of nonsurvivors in days (T/C) was tested against fibrosarcoma at the dosage of 5 mg/kg (ip); 41/27; procedure, shortened: as §3
Mus musculus [32] = assay: Antitumor activity expressed as mean life span of nonsurvivors in days (T/C) was tested against fibrosarcoma at the dosage of 5 mg/kg (sc); 36/26; procedure, shortened: as §3
Mus musculus [33] = assay: Antitumor activity against Dalton's lymphoma infected mice at the dosage of 10 mg/kg (ip) and expressed as no. of mice injected; T/C= 5/5
Mus musculus [34] = assay: Antitumor activity against Dalton's lymphoma infected mice at the dosage of 25 mg/kg (ip) and expressed as no. of mice injected; T/C= 5/5
Mus musculus [35] = assay: Antitumor activity against Dalton's lymphoma infected mice at the dosage of 2 mg/kg (ip) and expressed as no. of mice injected; T/C= 5/5
Mus musculus [36] = assay: Antitumor activity expressed as average body weight change was tested against fibrosarcoma at the dosage of 5 mg/kg (sc)
Procedure, shortened: (§5)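 Fibrosarcoma-bearing C₃H/He mice (4 × 10⁶ cells sc) received a single ip or sc dose in 0.89% saline on day three after transplant; controls received saline. The day of injection was taken as day zero. Mice were weighed on alternate days up to 4 weeks. Values are average % weight change from the day of treatment to day 21.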

Mus musculus [37] = assay: Antitumor activity expressed as average body weight change was tested against fibrosarcoma at the dosage of 10 mg/kg (Ip); procedure, shortened: as §5
Mus musculus [38] = assay: Antitumor activity expressed as average body weight change was tested against fibrosarcoma at the dosage of 10 mg/kg (sc); procedure, shortened: as §5
Mus musculus [39] = assay: Antitumor activity expressed as average body weight change was tested against fibrosarcoma at the dosage of 25 mg/kg (Ip); procedure, shortened: as §5
Mus musculus [40] = assay: Antitumor activity expressed as average body weight change was tested against fibrosarcoma at the dosage of 25 mg/kg (sc); procedure, shortened: as §5
Mus musculus [41] = assay: Antitumor activity expressed as average body weight change was tested against fibrosarcoma at the dosage of 50 mg/kg (Ip); procedure, shortened: as §5
Mus musculus [42] = assay: Antitumor activity expressed as average body weight change was tested against fibrosarcoma at the dosage of 5 mg/kg (Ip); procedure, shortened: as §5

## O=C(NN=C(S)c1ccco1)c1ccccc1O
Mus musculus [1]
  T/C: 6
Mus musculus [2]
  T/C: 8
Mus musculus [3]
  T/C: 10
Mus musculus [4]
  T/C: 8
Mus musculus [5]
  T/C: 8
Mus musculus [6]
  T/C: 8
Mus musculus [7]
  T/C: 7
Mus musculus [8]
  No. of mice surviving >6 months: 6
Mus musculus [9]
  No. of mice surviving >6 months: 4
Mus musculus [10]
  T/C: 137%
Mus musculus [11]
  T/C: 143%
Mus musculus [12]
  T/C: 158%
Mus musculus [13]
  T/C: 152%
Mus musculus [14]
  T/C: 139%
Mus musculus [15]
  T/C: 167%
Mus musculus [16]
  T/C: 33 days
Mus musculus [17]
  T/C: 41 days
Mus musculus [18]
  T/C: 27 days
Mus musculus [19]
  T/C: 38 days
Mus musculus [20]
  T/C: 37 days
Mus musculus [21]
  T/C: 40 days
Mus musculus [22]
  T/C: 41 days
Mus musculus [23]
  T/C: 45 days
Mus musculus [24]
  T/C: 157%
Mus musculus [25]
  T/C: 128%
Mus musculus [26]
  T/C: 195%
Mus musculus [27]
  T/C: 146%
Mus musculus [28]
  No. of mice surviving >6 months: 3
Mus musculus [29]
  No. of mice surviving >6 months: 5
Mus musculus [30]
  No. of mice surviving >6 months: 6
Mus musculus [31]
  T/C: 41 days
Mus musculus [32]
  T/C: 36 days
Mus musculus [33]
  T/C: 5
Mus musculus [34]
  T/C: 5
Mus musculus [35]
  T/C: 5
Mus musculus [36]
  Average body weight change: 11.62%
Mus musculus [37]
  Average body weight change: 11.27%
Mus musculus [38]
  Average body weight change: 12.31%
Mus musculus [39]
  Average body weight change: 7.88%
Mus musculus [40]
  Average body weight change: 9.96%
Mus musculus [41]
  Average body weight change: 2.65%
Mus musculus [42]
  Average body weight change: 15.1%
